Assay outcomes from PubChem.
The list is not random: actives were taken first. Their share in the collection is about 4.8%.
Mdm2 MdmX PPI = inhibitors of human Mdm2/MdmX interaction; SaOS-2 split-luciferase Mdm2/MdmX complementation, luminescence; inhibition, % at 8 µM; 3% of 330,000 active; AID 485346;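 active means inhibition of at least 50% at 8 µM in the primary screen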
UPR CHOP act = activators of apoptotic arm of unfolded protein response (CHOP). CHO-CHOP luciferase reporter, UPR activation, luminescence; percent of tunicamycin response over DMSO baseline. activation, % at 10 µM. 0.34% of 330,000 active. AID 449763;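 active means at 10 µM dose, activation of 40% or more, normalized to positive control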;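 further: 100% = tunicamycin at 10 µg/mL and 0% = DMSO alone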
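measured by = luciferase luminescence | assay system = CHO-CHOP cells, stable luciferase reporter of PERK-eIF2a-CHOP signalling | amount = 500 reporter cells seeded per well | timing = 6 h compound exposure at 37 °C after overnight seeding | controls = positive tunicamycin 10 µg/mL, negative DMSO alone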
Beta cell apopt = blocks beta cell apoptosis. AID 435005. protection from apoptosis, % (test concentration not listed). 0.8% of 300,000 active. INS-1E cytokine-induced death, ATP luminescence, 48 h; percent of positive-control rescue, neutral wells zero;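 active means Every replicate reaches about 75%, or at least half do and their mean reaches it too, limit read from the data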;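 further: 0% = cytokine-treated negative control wells and 100% = positive control rescue; higher means more ATP so stronger rescue from cytokine killing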
XBP1 UPR activ = activators of adaptive arm of unfolded protein response (XBP1) | CHO-XBP1 luciferase reporter, IRE1-XBP1 UPR activation, luminescence; percent of tunicamycin response, DMSO as zero | activation, % at 20 µM | 0.33% of 330,000 active | AID 463104;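 active means versus positive control, 20 µM dose yields 30% or more activation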;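 further: 100% = tunicamycin at 10 µg/mL and 0% = DMSO only wells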
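incubation = overnight seeding at 37 °C, 6 h compound treatment at 37 °C | assay system = CHO-XBP1 cells stably carrying IRE1-XBP1-driven luciferase reporter | input = 1000 cells per well | detection = luciferase luminescence | dosing = single point, 20 µM final compound, 1% DMSO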
CSC inhib = cancer stem cell inhibition. cancer stem cell-like cells viability, luminescence. 1.1% of 300,000 active. inhibition, % at 7.5 µM. AID 2717; in the data active means inhibition above about 75%; tested in HMLE shEcad cells
SKKanGAS inh = SKKanGAS growth inhibition; S. pyogenes SKKanGAS, kanamycin growth, BacTiter-Glo, 6 h; inhibition, % at 7.5 µM; 1.3% of 300,000 active; AID 1662;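 active means mean replicate score, as percent of positive control median, at least 50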;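 further: strain carries kanamycin resistance gene driven by streptokinase promoter and grows in 40 µg/ml kanamycin; loss of luminescence reflects streptokinase promoter inhibition or plain growth inhibition; 0% = median of DMSO wells and 100% = positive control at its reference dose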
Mdm2-MdmX conf = human Mdm2/MdmX binding inhibition, confirmed | 55% of 10,000 active | luminescent assay | shares compounds with Mdm2 MdmX PPI | AID 489028 | inhibition, % at 8 µM; in the data active means inhibition above about 40%
FLuc counter = full-length luciferase inhibition in Mdm2/MdmX counter-screen. shares compounds with Mdm2 MdmX PPI. SaOS-2 full-length luciferase counterscreen, luminescence. inhibition, % at 8 µM. 77% of 6,200 active;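 active means mean inhibition at 8 µM reaching about 37%, which flags the compound as non-specific, limit read from the data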;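 further: p53-null SaOS-2 cells with luciferase driven by a doxycycline-inducible promoter; compound on cells about two nights before reading with doxycycline added after day one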
* hit, by the source's call; / = no result given; ! = repeats disagree.

SMILES	Mdm2 MdmX PPI	UPR CHOP act	Beta cell apopt	XBP1 UPR activ	CSC inhib	SKKanGAS inh	Mdm2-MdmX conf	FLuc counter
O=C(c1ccc(F)cc1)C(CN1CCOCC1)c1ccccc1 (stereo unspecified)	63.9*	28.9	/	-10.3	/	-4.6	42.6*	38.2*
O=C(N/N=C/c1ccc([N+](=O)[O-])o1)c1cc(-c2cccc(Br)c2)nc2ccccc12	50.4*	14.2	1.9	3.4	5.2	97.7*	35.7	/
CCN(C(=O)C(C)N1C(=O)/C(=C/c2ccco2)SC1=S)C1CCS(=O)(=O)C1 (stereo unspecified)	54.8*	0.7	-16.8	-5.8	28.1	5.3	1.9	/
Cc1ccc(-c2nc(-c3ccccn3)no2)cc1	85.5*	-9.7	58.4	-10.0	70.3	59.2*	86.0*	52.8*
Cc1cc(C)c2nc(-c3ccccn3)cc(C(=O)NCc3ccc(S(N)(=O)=O)cc3)c2c1	54.1*	-0.8	7.5	-2.0	22.9	-20.0	-2.8	/
O=C(NCCc1c[nH]c2ccccc12)C(=O)NCC1OCCN1S(=O)(=O)c1ccc(Cl)cc1 (stereo unspecified)	51.0*	-0.4	8.3	-5.1	1.0	-2.7	48.6*	37.0*
O=[N+]([O-])c1ccc(/C=N/NC2=NS(=O)(=O)c3ccccc32)cc1	12.3	-0.8	-5.5	-0.7	2.5	-5.7	/	/
O=c1[nH]c2ccc(Cl)cc2c(-c2ccccc2)c1SC(=S)N1CCCCC1	60.7*	-4.7	0.2	-4.6	27.7	66.4*	44.2*	56.6*
CCc1ccccc1N(C)S(=O)(=O)c1ccc(-c2cc(C)no2)s1	45.5	-1.0	30.4	-5.6	61.2	0.1	/	/
COc1ccc(NC(=O)COC(=O)c2ccc(OCc3ccccc3Cl)c(OC)c2)c(OC)c1	61.2*	3.1	-3.2	-1.4	16.1	-1.5	15.6	/
O=C(Nc1nc(-c2ccccc2)cs1)C1CCCN(S(=O)(=O)c2ccccc2)C1 (stereo unspecified)	78.0*	3.9	/	-2.2	/	11.8	65.2*	78.7*
CCC(C)NC(=O)c1ccc2c(c1)S(=O)(=O)c1ccccc1C2=O (stereo unspecified)	15.1	1.4	2.3	4.6	/	-3.5	/	/
COc1ccc(C(=O)NC(=S)Nc2ccc3oc(=O)ccc3c2)cc1	73.3*	1.4	2.9	12.3	/	0.8	23.6	84.1*
Cn1c(N)c(S(=O)(=O)NCc2ccc(F)cc2)c(=O)n(C)c1=O	-5.7	2.7	1.6	-3.9	-0.2	-3.5	/	/
Cc1oc(-c2ccc(Cl)cc2)cc1C(=O)/C(C#N)=C/Nc1ccccc1	61.9*	0.2	-2.8	-3.0	4.9	2.1	9.7	/
COc1ccc(-c2nc(CSCC(=O)NC3CCN(Cc4ccccc4)CC3)c(C)o2)cc1OC	22.9	-1.3	-8.0	-1.8	-7.7	-2.1	/	/
COc1cccc(CSc2nc3ccccc3cc2C=O)c1	68.1*	0.5	10.1	19.2	-15.2	13.2	64.3*	60.8*
Cc1cccc(NC(=O)c2ccc(Cl)c(S(=O)(=O)N3CCCCC3)c2)n1	33.7	4.3	-1.2	0.6	-5.7	-0.6	/	/
Cc1ccc2nc3c(c(Nc4ccc5c(c4)OCCO5)c2c1)CCC3	56.1*	-2.0	21.1	-3.4	-0.7	11.7	15.1	/
COc1ccc(NC(=O)Nc2nnc(CC(=O)NCc3ccccc3)s2)cc1	27.2	-0.7	-2.3	2.1	6.9	-3.3	/	/
O=C(CCCN1C(=O)/C(=C\c2ccccc2)SC1=S)N1CCOCC1	51.0*	-0.7	-25.1	-4.3	28.3	/	20.4	/
CCCOc1ccc(C(=O)Nc2ccc(S(=O)(=O)N3C[C@@H]4C[C@@H](C3)c3cccc(=O)n3C4)cc2)cc1	33.4	3.3	-7.9	1.8	10.9	/	/	/
Cc1ccc(-n2[nH]c(=O)c(-c3ccccn3)c2C)cc1	79.0*	-9.2	4.9	-8.2	-12.7	-25.6	81.2*	54.2*
COc1cccc(OC)c1C(=O)NC(=S)N1CCN(c2ccc(C(F)(F)F)cc2[N+](=O)[O-])CC1	40.5	-1.1	3.4	1.3	-3.1	9.8	/	/
COc1ccc(/C=C2/Sc3ccc(C(=O)NCCCN4CCOCC4)cc3NC2=O)cc1OC	75.8*	0.0	/	11.6	6.9	1.8	19.1	/
SMILES	Mdm2 MdmX PPI	UPR CHOP act	Beta cell apopt	XBP1 UPR activ	CSC inhib	SKKanGAS inh	Mdm2-MdmX conf	FLuc counter
Cc1ccc(NC(=O)c2cc(C(C)(C)C)nn2Cc2ccccc2)cc1	74.3*	3.7	/	-0.3	/	25.2	55.5*	59.2*
Cc1ccc(SCc2cc(=O)[nH]c(Nc3nc(C)c4ccc(C)cc4n3)n2)cc1	31.2	1.3	/	1.7	/	34.6	/	/
COc1ccc(CCNS(=O)(=O)c2ccc(N3CCCC3=O)cc2)cc1	13.3	2.3	3.1	-1.9	-16.1	-8.9	/	/
CCOC(=O)c1cnc(-n2nc(C)cc2C)nc1NNc1nc(-c2ccccc2)cc(-c2ccccc2)n1	62.6*	3.2	118.0*	3.0	128.2*	104.7*	71.7*	25.0
COc1ccc(Nc2nnc(SCC(=O)NC(=O)Nc3ccc4c(c3)OCCO4)s2)cc1	62.4*	-1.6	-2.4	1.6	18.5	-1.6	-4.2	/
Cc1c(C(=O)N2CCC(C)CC2)sc2ncn(CC(=O)N3CCC(C)CC3)c(=O)c12	13.4	-2.2	-6.0	-4.3	-4.5	-5.5	/	/
Cc1nnc2ccc(-c3cccc(NS(=O)(=O)c4ccccc4Cl)c3)nn12	56.3*	-2.5	5.4	6.9	13.5	40.7	57.0*	55.5*
COc1ccc(C2=NS(=O)(=O)N(C)C(C(=O)NCc3ccc4c(c3)OCO4)=C2)cc1OC	-21.3	-0.6	-3.2	-5.1	3.9	0.1	/	/
O=C(NCCc1cnc[nH]1)c1ccc(-c2ccccc2)cc1	-16.6	7.7	-8.2	0.8	1.8	-1.1	/	/
O=C(O)c1ccc(/C=C/c2ccc3cccc(O)c3n2)cc1	5.3	3.9	/	-1.7	/	2.8	/	/
O=C(O)CCCC(=O)N1CCN(c2nc(-c3ccccc3Cl)c3cc(Br)ccc3n2)CC1	8.9	1.6	0.7	-5.3	4.7	25.3	/	/
CCOc1ccc(-n2nnnc2SCC(=O)Nc2cccc(O)c2)cc1	-9.0	-0.1	1.0	-3.3	-0.4	-3.9	/	/
CCOC(=O)c1ccccc1NC(=O)COc1cc(=O)n(CC)c2ccccc12	25.4	4.2	3.4	6.8	/	6.2	/	/
O=C(NCc1cccnc1)Nc1cccc(Cl)c1	3.7	1.6	-3.1	0.9	-17.1	8.2	/	/
CCOc1ccc(N2C(=O)S/C(=C\c3ccc(O)c(OC)c3)C2=O)cc1	5.5	-1.4	-7.9	2.0	57.0	1.1	/	/
COc1cccc(CN(C)C(=O)c2[nH]c(C)c(C(C)=O)c2C)c1OC	21.2	-1.3	15.6	0.9	/	-0.5	/	/
